Data as given in ChEMBL document CHEMBL3525994, “Lysosomal sequestration (trapping) of lipophilic amine (cationic amphiphilic) drugs in immortalized human hepatocytes (Fa2N-4 cells)” (Drug Metab Dispos, 2013).

What was measured:
[1] = Drug uptake in lysosomes of human Fa2N-4 cells assessed as inhibition of LysoTracker Red fluorescence after 30 mins; assay type: ADME, cell-based, Lysosome; conditions: Fa2N-4, 0.5 h
[2] = Drug uptake in lysosomes of human Fa2N-4 cells assessed as inhibition of LysoTracker Red fluorescence at 500 uM after 30 mins relative to control; assay type: cell-based, Lysosome; conditions: Fa2N-4 cells (lysosomes), probe LysoTracker Red
Method in brief: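 Fa2N-4 cells at 50,000/well on collagen, rinsed with PBS. Drug (methanol stock diluted in supplemented modified Chee's medium; final 1–500 μM) with LysoTracker Red 50 nM final, 30 min, 37°C, triplicate. Cells PBS-rinsed and solubilised in acetonitrile. Fluorescence read at ex 530/em 590 nm. Medium kept for LDH release.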

[3] = Drug uptake in lysosomes of human Fa2N-4 cells assessed as cellular partitioning measured per 10^6 cells at 1 uM after 5 mins by LC-MS analysis; assay type: ADME, cell-based, Lysosome; conditions: fa2n-4, 5 min
Method in brief: (§1)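 Fa2N-4 cells, plated at 50,000/well on collagen in MFE with 10% newborn calf serum, switched to serum-free medium after attachment and used 36–48 h after plating. Substrate 1 μM in serum-free MFE, 37±1°C. Cells and substrate solution preincubated apart 5 min, then combined (± ammonium chloride 50 mM, nigericin 10 μM plus monensin 20 μM, or co-drug). Stopped with ice-cold PBS, washed, lysed in acetonitrile with internal standard, quantified by LC-MS/MS.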

[4] = Drug uptake in lysosomes of human Fa2N-4 cells assessed as cellular partitioning measured per 10^6 cells at 1 uM after 5 mins by LC-MS analysis in presence of ammonium chloride; assay type: ADME, cell-based, Lysosome; conditions: fa2n-4, 5 min; method in brief: as §1
[5] = Drug uptake in lysosomes of human Fa2N-4 cells assessed as cellular partitioning at 1 uM preincubated with chloroquine followed by compound treatment measured after 5 mins by LC-MS analysis; assay type: ADME, cell-based, Lysosome; conditions: fa2n-4, 5 min
Method in brief: (§2)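 Inhibitor is ammonium chloride 50 mM or chloroquine 200 μM. Three orders of addition: added together with substrate; added 5 min before substrate and left in; or added 5 min before substrate, then cells washed before substrate. Stopped with ice-cold PBS, acetonitrile lysis with internal standard, LC-MS/MS.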

[6] = Drug uptake in lysosomes of human Fa2N-4 cells assessed as cellular partitioning at 1 uM up to 10 mins by LC-MS analysis; assay type: ADME, cell-based, Lysosome; conditions: fa2n-4, 10 min; method in brief: as §1
[7] = Drug uptake in lysosomes of human Fa2N-4 cells assessed as cellular partitioning at 1 uM measured at 10 mins by LC-MS analysis in presence of ammonium chloride; assay type: ADME, cell-based, Lysosome; conditions: fa2n-4, 10 min; method in brief: as §1
[8] = Drug uptake in lysosomes of human Fa2N-4 cells assessed as cellular partitioning at 1 uM co-incubated with ammonium chloride for 5 mins by LC-MS analysis; assay type: ADME, cell-based, Lysosome; conditions: fa2n-4, 5 min; method in brief: as §1
[9] = Drug uptake in lysosomes of human Fa2N-4 cells assessed as cellular partitioning at 1 uM co-incubated with chloroquine for 5 mins by LC-MS analysis; assay type: ADME, cell-based, Lysosome; conditions: fa2n-4, 5 min; method in brief: as §2
[10] = Drug uptake in lysosomes of human Fa2N-4 cells assessed as cellular partitioning at 1 uM preincubated with ammonium chloride followed by compound treatment measured after 5 mins by LC-MS analysis; assay type: ADME, cell-based, Lysosome; conditions: fa2n-4, 5 min; method in brief: as §2
[11] = Drug uptake in lysosomes of human Fa2N-4 cells assessed as cellular partitioning at 1 uM preincubated with ammonium chloride for 5 mins followed by media washout and compound treatment measured after 5 mins by LC-MS analysis; assay type: ADME, cell-based, Lysosome; conditions: fa2n-4, 5 min; method in brief: as §2
[12] = Drug uptake in lysosomes of human Fa2N-4 cells assessed as cellular partitioning at 1 uM preincubated with chloroquine for 5 mins followed by media washout and compound treatment measured after 5 mins by LC-MS analysis; assay type: ADME, cell-based, Lysosome; conditions: fa2n-4, 5 min; method in brief: as §2
[13] = Drug uptake in lysosomes of human Fa2N-4 cells assessed as cellular partitioning at 1 uM after 5 mins by LC-MS analysis in presence of ammonium chloride; assay type: ADME, cell-based, Lysosome; conditions: fa2n-4, 5 min; method in brief: as §1
[14] = Drug uptake in lysosomes of human Fa2N-4 cells assessed as cellular partitioning at 1 uM after 5 mins by LC-MS analysis in presence of nigericin and monensin; assay type: ADME, cell-based, Lysosome; conditions: fa2n-4, 5 min; method in brief: as §1
[15] = Drug uptake in lysosomes of human Fa2N-4 cells assessed as cellular partitioning at 1 uM after 5 mins by LC-MS analysis in presence of ammonium chloride, nigericin and monensin; assay type: ADME, cell-based, Lysosome; conditions: fa2n-4, 5 min; method in brief: as §1
[16] = Drug uptake in lysosomes of human Fa2N-4 cells assessed as cellular partitioning at 1 uM after 5 mins by LC-MS analysis in presence of astemizole; assay type: ADME, cell-based, Lysosome; conditions: fa2n-4, 5 min; method in brief: as §1
[17] = Drug uptake in lysosomes of human Fa2N-4 cells assessed as cellular partitioning at 1 uM after 5 mins by LC-MS analysis in presence of dextromethorphan; assay type: ADME, cell-based, Lysosome; conditions: fa2n-4, 5 min; method in brief: as §1
[18] = Drug uptake in lysosomes of human Fa2N-4 cells assessed as cellular partitioning at 1 uM after 5 mins by LC-MS analysis in presence of chloroquine; assay type: ADME, cell-based, Lysosome; conditions: fa2n-4, 5 min; method in brief: as §2
[19] = Drug uptake in lysosomes of human Fa2N-4 cells assessed as cellular partitioning at 1 uM after 5 mins by LC-MS analysis in presence of imipramine; assay type: ADME, cell-based, Lysosome; conditions: fa2n-4, 5 min; method in brief: as §1
[20] = Drug uptake in lysosomes of human Fa2N-4 cells assessed as cellular partitioning at 1 uM after 5 mins by LC-MS analysis in presence of diclofenac; assay type: ADME, cell-based, Lysosome; conditions: fa2n-4, 5 min; method in brief: as §1
[21] = Drug uptake in lysosomes of human Fa2N-4 cells assessed as cellular partitioning at 1 uM after 5 mins by LC-MS analysis in presence of rifampin; assay type: ADME, cell-based, Lysosome; conditions: fa2n-4, 5 min; method in brief: as §1
[22] = Drug uptake in lysosomes of human Fa2N-4 cells assessed as cellular partitioning at 1 uM after 5 mins by LC-MS analysis in presence of atorvastatin; assay type: ADME, cell-based, Lysosome; conditions: fa2n-4, 5 min; method in brief: as §1

Row | Structure (SMILES) | IC50 [1] [µM] | also measured
1 | CC(=O)Nc1ccc(O)cc1 [ACETAMINOPHEN] | > 500 | –
2 | CCN(CC)Cc1cc(Nc2ccnc3cc(Cl)ccc23)ccc1O [AMODIAQUINE] | > 500 | inhibition at 0.5 h, 500 µM [2]: > 25%
3 | COc1ccc(CCN2CCC(Nc3nc4ccccc4n3Cc3ccc(F)cc3)CC2)cc1 [ASTEMIZOLE] | 110 | –
4 | CC(C)c1c(C(=O)Nc2ccccc2)c(-c2ccccc2)c(-c2ccc(F)cc2)n1CC[C@@H](O)C[C@@H](O)CC(=O)O [ATORVASTATIN] | > 500 | Drug uptake [3]: < 11 pmol; Drug uptake [4]: 34 pmol
5 | O=C(O)COCCN1CCN(C(c2ccccc2)c2ccc(Cl)cc2)CC1 (stereo not given) [CETIRIZINE] | > 500 | –
6 | CCN(CC)CCCC(C)Nc1ccnc2cc(Cl)ccc12 (stereo not given) [CHLOROQUINE] | 220 | –
7 | CNCCCN1c2ccccc2CCc2ccccc21 [DESIPRAMINE] | 220 | –
8 | COc1ccc2c(c1)[C@]13CCCC[C@@H]1[C@H](C2)N(C)CC3 [DEXTROMETHORPHAN] | > 500 | inhibition at 0.5 h, 500 µM [2]: > 25%
9 | O=C(O)Cc1ccccc1Nc1c(Cl)cccc1Cl [DICLOFENAC] | > 500 | –
10 | C#Cc1cccc(Nc2ncnc3cc(OCCOC)c(OCCOC)cc23)c1 [ERLOTINIB] | > 500 | –
11 | OC(Cn1cncn1)(Cn1cncn1)c1ccc(F)cc1F [FLUCONAZOLE] | > 500 | –
12 | CNCCC(Oc1ccc(C(F)(F)F)cc1)c1ccccc1 (stereo not given) [FLUOXETINE] | 150 | –
13 | CC(C)n1c(/C=C/C(O)CC(O)CC(=O)O)c(-c2ccc(F)cc2)c2ccccc21 (stereo not given) [FLUVASTATIN] | > 500 | –
14 | CC(C)Cc1ccc(C(C)C(=O)O)cc1 (stereo not given) [IBUPROFEN] | > 500 | –
15 | CN(C)CCCN1c2ccccc2CCc2ccccc21 [IMIPRAMINE] | 260 | –
16 | CC(C(=O)O)c1cccc(C(=O)c2ccccc2)c1 (stereo not given) [KETOPROFEN] | > 500 | –
17 | O=C(c1ccccc1)c1ccc2n1CCC2C(=O)O (stereo not given) [KETOROLAC] | > 500 | –
18 | CC(CCc1ccccc1)NCC(O)c1ccc(O)c(C(N)=O)c1 (stereo not given) [LABETALOL] | > 500 | inhibition at 0.5 h, 500 µM [2]: > 25%
19 | CS(=O)(=O)CCNCc1ccc(-c2ccc3ncnc(Nc4ccc(OCc5cccc(F)c5)c(Cl)c4)c3c2)o1 [LAPATINIB] | 380 | –
20 | COC(=O)C1=C(C)NC(C)=C(C(=O)OC)C1c1ccccc1[N+](=O)[O-] [NIFEDIPINE] | > 500 | –
21 | Fc1ccc([C@@H]2CCNC[C@H]2COc2ccc3c(c2)OCO3)cc1 [PAROXETINE] | 130 | –
22 | CC[C@H](C)C(=O)O[C@H]1C[C@H](O)C=C2C=C[C@H](C)[C@H](CC[C@@H](O)C[C@@H](O)CC(=O)O)[C@H]21 [PRAVASTATIN] | > 500 | –
23 | CC(C)NCC(O)COc1cccc2ccccc12 (stereo not given) [PROPRANOLOL] | – | Drug uptake [5]: Not Active; Drug uptake [3]: 189 pmol; Drug uptake [4]: Not Active; Drug uptake [6]: Not Active; Drug uptake [7]: Not Active; Drug uptake [8]: Not Active; Drug uptake [9]: Not Active; Drug uptake [10]: Not Active; Drug uptake [11]: Active; Drug uptake [12]: Not Active; Drug uptake [13]: Not Active; Drug uptake [14]: Not Active; Drug uptake [15]: Not Active; Drug uptake [16]: Not Active; Drug uptake [17]: Not Active; Drug uptake [18]: Not Active; Drug uptake [19]: Not Active; Drug uptake [20]: Active; Drug uptake [21]: Active; Drug uptake [22]: Active
24 | CCN1CCC[C@H]1CNC(=O)c1c(O)c(Cl)cc(Cl)c1OC [RACLOPRIDE] | > 500 | –
25 | CC(C)c1nc(N(C)S(C)(=O)=O)nc(-c2ccc(F)cc2)c1/C=C/[C@@H](O)C[C@@H](O)CC(=O)O [ROSUVASTATIN] | > 500 | –
26 | CN1C(C(=O)Nc2ccccn2)=C(O)c2sccc2S1(=O)=O [TENOXICAM] | > 500 | –
